Consider one compound from ChEMBL document CHEMBL3745671, “Discovery of N-[5-(6-Chloro-3-cyano-1-methyl-1H-indol-2-yl)-pyridin-3-ylmethyl]-ethanesulfonamide, a Cortisol-Sparing CYP11B2 Inhibitor that Lowers Aldosterone in Human Subjects” (J Med Chem, 2015).

Structures are written as SMILES. pIC50: −log10 of the molar value. Activity calls are given as the source filed them. The calls are words filed in the database; no cut-off is given here.

The subject of one series is Cynomolgus monkey. Put plainly: Decrease in ACTH-stimulated plasma cortisol level of chair-trained chronically cannulated cynomolgus monkey model at 0.03 to 3 mg/kg, po compound administered followed by ACTH challenge for 24 hrs by LC/MS/MS analysis. It counts as functional, organism-based. Particulars: Macaca fascicularis. The gist of the method:
(§1)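 Conscious chair-trained, chronically cannulated male cynomolgus monkeys; vascular access port via Huber needle. Baseline blood (heparin) before dosing; methylcellulose suspension po at 0.03, 0.1, 0.3 or 3 mg/kg (n=3/dose) or vehicle (n=6, same animals). ACTH(1–24) 3000 ng/kg iv 3 h post-dose; sampling 0.125–1 h post-ACTH, up to 8 h, and 23.5 and 24 h. Aldosterone and cortisol by RIA; drug by LC/MS/MS (LLOQ 0.26 nmol/L, lower values set to zero).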

Series [1] deals with Homo sapiens. Put plainly: Dose normalized Cmax in healthy human at 30 mg/kg, po bid. The class given is ADME, organism-based. Particulars: in vivo. The gist of the method:
(§2)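 Double-blind, randomized, placebo-controlled study in healthy male and female volunteers aged 18-63 on a restricted sodium/potassium diet. Oral bid doses of 30, 60, 100 or 200 mg, drug:placebo 5:2. N per dose 10–17. AUCtau, Cmax and median Tmax reported; dose-normalized values are AUCtau/dose and Cmax/dose.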

The test system of series [2] is Homo sapiens. Description: Toxicity in human assessed as decrease in urinary cortisol level at 30 to 200 mg/kg, po bid measured over 24 hrs. It counts as organism-based, Urine. The note with it: in vivo, in the assay text read “30 to 200 mg” for “30 to 200 mg/kg”. The gist of the method:
(§3)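 Healthy male and female volunteers, 18-63 years, restricted sodium/potassium diet; double-blind randomized placebo-controlled, oral 30, 60, 100 or 200 mg bid (drug:placebo 5:2).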

In series [3] the test system is Homo sapiens. Put plainly: Dose normalized AUCtau in healthy human at 100 mg/kg, po bid. The note with it: in vivo. It counts as ADME, organism-based. The gist of the method: as §2
Series [4] has as its system Homo sapiens. Description: Decrease in urinary aldosterone excretion in po dosed human administered as bid measured over 24 hrs. The class given is functional, organism-based. The note with it: Urine. The gist of the method: as §3
A short description of series [5]: Half life in continuous angiotensin 2 infusion Sprague-Dawley rat model at 3 mg/kg, po and 1 mg/kg, iv. Particulars: in vivo. It counts as ADME, organism-based.
A further series relates to Plasma. Put plainly: Drug uptake in plasma of po dosed chair-trained chronically cannulated cynomolgus monkey model compound administered followed by ACTH challenge for 3 hrs measured up to 8 hrs post challenge by LC/MS/MS analysis. It counts as ADME, organism-based, Macaca fascicularis. The note with it: in vivo. The gist of the method:
as §1

A short description of series [6]: Tmax in healthy human at 60 mg/kg, po bid. The class given is ADME, organism-based. Particulars: in vivo. The gist of the method: as §2
The nature of series [7]: Inhibition of CYP11B2 in cynomolgus monkey adrenal homogenates assessed as inhibition of aldosterone secretion. It counts as tissue-based, Macaca fascicularis. The gist of the method: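 Cynomolgus monkey adrenal homogenates, with 11-DOC as substrate; aldosterone secretion inhibition determined as IC50.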
Series [8] can be described thus: Clearance in continuous angiotensin-2 infusion Sprague-Dawley rat model at 3 mg/kg, po and 1 mg/kg, iv. The class given is ADME, organism-based. The note with it: in vivo.
For series [9], the target named is T1, Cytochrome P450 11B2, mitochondrial (Rattus norvegicus, UniProt P30099).
T1 sequence (P30099 whole entry): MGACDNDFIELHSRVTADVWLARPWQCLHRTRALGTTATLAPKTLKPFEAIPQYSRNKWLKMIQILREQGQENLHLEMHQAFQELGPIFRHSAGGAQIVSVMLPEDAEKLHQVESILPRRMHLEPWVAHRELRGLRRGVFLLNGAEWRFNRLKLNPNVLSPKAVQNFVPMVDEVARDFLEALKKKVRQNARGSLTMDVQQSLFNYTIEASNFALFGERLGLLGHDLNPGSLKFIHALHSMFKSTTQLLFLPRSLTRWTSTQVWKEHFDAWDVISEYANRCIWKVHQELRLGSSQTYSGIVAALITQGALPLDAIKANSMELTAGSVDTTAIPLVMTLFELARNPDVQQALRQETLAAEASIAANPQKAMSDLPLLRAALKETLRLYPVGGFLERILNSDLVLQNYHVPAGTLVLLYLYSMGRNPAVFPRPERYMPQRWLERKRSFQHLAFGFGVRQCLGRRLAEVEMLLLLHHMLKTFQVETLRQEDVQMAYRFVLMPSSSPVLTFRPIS
Put plainly: Inhibition of recombinant rat CYP11B2 using 11-deoxycorticosterone as substrate after 2 hrs by scintillation proximity assay.

The subject of series [10] is Homo sapiens. Description: Decrease in plasma aldosterone level in po dosed human administered as bid measured over 24 hrs. It counts as functional, organism-based. The gist of the method: as §3

The half-life is how long it takes for the measured level to halve. For orientation: Tmax means the time at which the peak concentration occurs. The pIC50 is the negative decadic logarithm of the IC50, by convention in mol/L. On to `CCS(=O)(=O)NCc1cncc(-c2c(C#N)c3ccc(Cl)cc3n2C)c1`, for which the outcome in the series with Cynomolgus monkey was inactive. This compound also gave a Cmax/dose with Homo sapiens [1] of 3.9 ng/mL. The Activity entry in the series with Homo sapiens [2] was “Non-toxic”; in the series on Homo sapiens [4], “Dose-dependent effect”; in the series with Homo sapiens [10], “Dose-dependent effect”. In the series with Homo sapiens [3], this compound showed an AUC/dose of 12.7 ng·h/mL/mg. Moreover, the half-life in series [5] was 66 min. Also, the Drug uptake result in the series on Plasma is on record as “Dose-dependent effect”. In addition, the Tmax in [6] turned out to be 3 h. The negative logarithm of the IC50 (pIC50) in series [7] is 8.00; in series [9], 4.56. The compound also came in with a clearance in [8] of 18 mL/min/kg.
